From ChEMBL document CHEMBL1149258, “Synthesis and structure-activity relationships of novel histamine H1 antagonists: indolylpiperidinyl benzoic acid derivatives” (J Med Chem, 2004)
Activity calls are given as the source filed them. Unless noted, the rule behind the calls is not given here.

Tests used:
Cavia porcellus [1] = experiment: Effect on QT interval prolongation in Dunkin-Hartley guinea pigs at 10 mg/kg, iv; assay type: functional, organism-based; set-up: dose 10 mg/kg
Rattus norvegicus [2] = experiment: Inhibition of increase in histamine-induced cutaneous vascular permeability in orally dosed Wistar rat model after 1 hrs; assay type: functional; conditions: po
Method in brief: (§1)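 Male Wistar rats (150-175 g), fasted, dosed orally in 0.5% methylcellulose/0.1% Tween 80 (10 mL/kg), n=5. At 1 or 8 h after dosing, four intradermal injections of 5 µg histamine were given, plus iv 0.5% Evans Blue. Papule area (ellipse) measured 1 h later. ED50 in mg/kg po.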

[3] = target: Histamine H1 receptor (Cavia porcellus) (UniProt P31389); experiment: Displacement of [3H]mepyramine from histamine H1 receptor in guinea pig cerebellum membranes at […]; assay type: cell membranes; conditions: Membrane
Method in brief: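 Guinea-pig cerebellum membranes (160 µg/mL) incubated at 30 °C for 30 min with 0.7 nM [3H]-mepyramine, 0.5 mL final volume; filtration, bound radioactivity counted. Nonspecific binding with 10 µM promethazine. At least six concentrations in duplicate; IC50 by nonlinear regression. Stocks 10^-2 M in DMSO, further dilutions in 50% DMSO.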

[4] = target: Adrenergic receptor alpha-1 (Rattus norvegicus) (UniProt P15823+P23944+P43140); experiment: Displacement of [3H]prazosin from adrenergic alpha-1 receptor in rat brain membranes at 10 uM; assay type: cell membranes
[5] = Clearance in Wistar rat at 1 mg/kg, iv after 8 hrs; assay type: ADME, organism-based; set-up: dose 1 mg/kg, route intravenous; conditions: in vivo
Method in brief: (§2)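 Male Wistar rats, fasted overnight, dosed iv at 1 mg/kg. Blood sampled from 0.1 to 24 h; plasma stored at -20 °C. Levels measured by isocratic HPLC-UV (225 nm) after on-line solid-phase extraction, or by HPLC-MS (ESI+) for one analyte. Parameters from noncompartmental analysis.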

[6] = target: Histamine H1 receptor (Mus musculus) (UniProt P70174); experiment: Ex vivo displacement of [3H]mepyramine from brain histamine H1 receptor in orally dosed Swiss Albino mouse; assay type: functional, organism-based
Method in brief: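 Overnight-fasted male mice (20-25 g) dosed orally at several doses (0.5% methylcellulose/0.1% Tween 80, 10 mL/kg), killed 90 min later. Whole brain homogenised in ice-cold 0.05 M Na+/K+ phosphate pH 7.4; aliquots incubated in triplicate with 2 nM final [3H]-mepyramine, 40 min at 30 °C, then filtered. Nonspecific binding from 30 mg/kg po D-chlorpheniramine; total binding from vehicle. Three animals per dose; ED50 reported.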

Rattus norvegicus [7] = experiment: Inhibition of increase in histamine-induced cutaneous vascular permeability in orally dosed Wistar rat model after 8 hrs; assay type: functional; conditions: po; method in brief: as §1
Rattus norvegicus [8] = experiment: Inhibition of increase in histamine-induced cutaneous vascular permeability in orally dosed Wistar rat model after 4 hrs; assay type: functional; conditions: po
Method in brief: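 Fasted male rats (150-175 g; n=5 per condition) dosed orally in 0.5% methylcellulose/0.1% Tween 80. At 4 h, under light ether, received four intradermal injections of 5 µg histamine, then 0.5% Evans Blue iv. Killed 1 h later. Papule area from maximum and minimum diameters (ellipse); inhibition of papule area; ED50 (mg/kg, po).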

[9] = Volume of distribution at steady state in Wistar rat at 1 mg/kg, iv after 8 hrs; assay type: ADME, organism-based; set-up: dose 1 mg/kg, route intravenous; conditions: in vivo, read-out: Vss; method in brief: as §2
[10] = target: T1, Adrenergic receptor alpha-1 (Rattus norvegicus, UniProt P15823+P23944+P43140); experiment: Displacement of [3H]prazosin from adrenergic alpha-1 receptor in rat brain membranes; assay type: cell membranes
T1 sequence (P15823 whole entry): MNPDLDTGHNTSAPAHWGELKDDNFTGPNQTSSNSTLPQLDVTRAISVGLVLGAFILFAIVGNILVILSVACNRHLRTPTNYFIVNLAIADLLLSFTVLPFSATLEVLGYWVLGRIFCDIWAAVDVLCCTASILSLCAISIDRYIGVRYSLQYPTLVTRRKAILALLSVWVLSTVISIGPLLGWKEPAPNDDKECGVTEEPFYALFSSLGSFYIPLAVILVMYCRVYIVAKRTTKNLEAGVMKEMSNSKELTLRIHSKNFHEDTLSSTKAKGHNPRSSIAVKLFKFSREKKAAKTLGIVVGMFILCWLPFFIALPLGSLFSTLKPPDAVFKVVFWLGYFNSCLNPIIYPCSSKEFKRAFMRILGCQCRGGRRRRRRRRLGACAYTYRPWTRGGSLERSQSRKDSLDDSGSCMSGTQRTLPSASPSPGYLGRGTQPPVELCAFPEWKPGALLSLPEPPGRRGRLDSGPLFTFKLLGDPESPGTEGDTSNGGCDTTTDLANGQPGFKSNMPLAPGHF
T1 sequence (P23944 whole entry): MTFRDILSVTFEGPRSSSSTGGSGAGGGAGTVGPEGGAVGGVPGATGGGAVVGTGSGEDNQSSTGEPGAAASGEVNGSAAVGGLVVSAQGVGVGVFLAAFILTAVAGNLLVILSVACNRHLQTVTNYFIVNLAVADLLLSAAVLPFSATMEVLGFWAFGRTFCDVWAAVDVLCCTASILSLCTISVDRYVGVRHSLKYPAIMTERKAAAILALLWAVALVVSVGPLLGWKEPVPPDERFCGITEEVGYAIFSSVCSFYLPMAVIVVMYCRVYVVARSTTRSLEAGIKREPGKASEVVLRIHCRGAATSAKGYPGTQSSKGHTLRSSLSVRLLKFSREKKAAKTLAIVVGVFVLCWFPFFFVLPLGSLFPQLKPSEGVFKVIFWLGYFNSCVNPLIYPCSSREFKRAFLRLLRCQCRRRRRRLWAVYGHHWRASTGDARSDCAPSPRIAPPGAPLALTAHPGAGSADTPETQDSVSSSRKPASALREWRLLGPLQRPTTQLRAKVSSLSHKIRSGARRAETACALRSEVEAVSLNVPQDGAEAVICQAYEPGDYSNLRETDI
T1 sequence (P43140 whole entry): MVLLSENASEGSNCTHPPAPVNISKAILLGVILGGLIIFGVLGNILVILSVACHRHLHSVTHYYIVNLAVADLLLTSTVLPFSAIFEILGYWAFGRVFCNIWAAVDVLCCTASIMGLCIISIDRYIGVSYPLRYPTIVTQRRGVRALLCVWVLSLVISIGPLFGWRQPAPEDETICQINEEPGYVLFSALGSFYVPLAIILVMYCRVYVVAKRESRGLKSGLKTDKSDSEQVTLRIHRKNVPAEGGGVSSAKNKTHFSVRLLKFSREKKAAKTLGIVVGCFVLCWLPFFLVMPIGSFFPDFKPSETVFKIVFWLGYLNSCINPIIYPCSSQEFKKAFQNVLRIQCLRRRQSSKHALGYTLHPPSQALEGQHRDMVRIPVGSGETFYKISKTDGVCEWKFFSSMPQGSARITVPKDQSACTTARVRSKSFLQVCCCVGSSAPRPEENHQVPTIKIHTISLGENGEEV
Method in brief: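 Rat brain membranes (340 µg protein/mL) with 0.25 nM [3H]-prazosin in 50 mM Tris-HCl pH 7.7, room temperature, 60 min, filtration. Nonspecific binding with 100 µM prazosin. Several concentrations run in duplicate; IC50 by nonlinear regression.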

[11] = Half life in Wistar rat at 1 mg/kg, iv after 8 hrs; assay type: ADME, organism-based; set-up: dose 1 mg/kg, route intravenous; conditions: in vivo; method in brief: as §2
CYP3A4 = CYP3A4 (Homo sapiens, UniProt P08684); experiment: Inhibition of CYP3A4 in human microsomes at 25 uM; assay type: ADME, Microsome
Cavia porcellus [12] = experiment: Effect on QT interval prolongation in Dunkin-Hartley guinea pigs at 30 mg/kg, iv; assay type: functional, organism-based; set-up: dose 30 mg/kg
Method in brief: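 Male guinea pigs (500-600 g), urethane 1.5 g/kg anaesthesia, ventilated (10 mL/kg, 60 cycles/min). Stabilised at least 30 min, then 3-min jugular iv perfusion at 3, 10 and 30 mg/kg. Surface ECG recorded at end of perfusion and at 15, 30, 45 and 60 min. QTc by Bazett; change in ms from baseline. Vehicle-only controls.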

Histamine H1 receptor = Histamine H1 receptor (Cavia porcellus, UniProt P31389); experiment: Displacement of [3H]mepyramine from histamine H1 receptor in guinea pig cerebellum membranes; assay type: cell membranes, Membrane
Method in brief: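 Guinea pig cerebellum membranes (160 µg/mL) incubated with 0.7 nM [3H]-mepyramine at 30 °C for 30 min, 0.5 mL final volume, ended by filtration. Nonspecific binding with 10 µM promethazine. At least six concentrations in duplicate; IC50 by nonlinear regression. Compound stocks 10^-2 M in DMSO, diluted in 50% DMSO.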

Cavia porcellus [13] = experiment: Effect on QT interval prolongation in Dunkin-Hartley guinea pigs at 3 mg/kg, iv; assay type: functional, organism-based; set-up: dose 3 mg/kg

CYP3A4, sequence (P08684 whole entry): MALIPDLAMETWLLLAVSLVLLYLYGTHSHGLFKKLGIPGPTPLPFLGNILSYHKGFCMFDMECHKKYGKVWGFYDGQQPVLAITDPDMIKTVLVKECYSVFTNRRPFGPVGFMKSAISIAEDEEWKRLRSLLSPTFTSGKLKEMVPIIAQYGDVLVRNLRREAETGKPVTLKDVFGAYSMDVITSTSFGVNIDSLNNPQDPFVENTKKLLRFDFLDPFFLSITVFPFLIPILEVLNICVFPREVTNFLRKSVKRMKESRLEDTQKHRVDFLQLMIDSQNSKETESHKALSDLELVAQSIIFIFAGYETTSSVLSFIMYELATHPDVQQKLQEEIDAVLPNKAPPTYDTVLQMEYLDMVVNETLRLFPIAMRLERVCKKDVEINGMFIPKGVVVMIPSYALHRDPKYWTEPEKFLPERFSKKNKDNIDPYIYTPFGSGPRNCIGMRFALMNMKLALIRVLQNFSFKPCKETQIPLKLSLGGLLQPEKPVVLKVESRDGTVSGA
Histamine H1 receptor (Mus musculus), sequence (P70174 whole entry): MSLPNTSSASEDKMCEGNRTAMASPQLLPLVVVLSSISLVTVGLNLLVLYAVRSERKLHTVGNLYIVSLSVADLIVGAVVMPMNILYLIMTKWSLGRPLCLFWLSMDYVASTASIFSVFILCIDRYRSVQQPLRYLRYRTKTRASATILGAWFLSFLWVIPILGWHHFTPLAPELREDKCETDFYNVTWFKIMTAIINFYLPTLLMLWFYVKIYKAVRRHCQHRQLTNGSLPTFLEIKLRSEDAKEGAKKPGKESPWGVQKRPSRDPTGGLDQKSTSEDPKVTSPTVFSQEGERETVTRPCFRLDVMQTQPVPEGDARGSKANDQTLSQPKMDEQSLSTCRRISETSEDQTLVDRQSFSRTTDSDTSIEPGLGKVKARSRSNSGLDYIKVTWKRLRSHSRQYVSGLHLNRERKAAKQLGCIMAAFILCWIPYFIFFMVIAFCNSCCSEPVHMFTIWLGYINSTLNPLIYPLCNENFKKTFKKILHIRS
Histamine H1 receptor, sequence (P31389 whole entry): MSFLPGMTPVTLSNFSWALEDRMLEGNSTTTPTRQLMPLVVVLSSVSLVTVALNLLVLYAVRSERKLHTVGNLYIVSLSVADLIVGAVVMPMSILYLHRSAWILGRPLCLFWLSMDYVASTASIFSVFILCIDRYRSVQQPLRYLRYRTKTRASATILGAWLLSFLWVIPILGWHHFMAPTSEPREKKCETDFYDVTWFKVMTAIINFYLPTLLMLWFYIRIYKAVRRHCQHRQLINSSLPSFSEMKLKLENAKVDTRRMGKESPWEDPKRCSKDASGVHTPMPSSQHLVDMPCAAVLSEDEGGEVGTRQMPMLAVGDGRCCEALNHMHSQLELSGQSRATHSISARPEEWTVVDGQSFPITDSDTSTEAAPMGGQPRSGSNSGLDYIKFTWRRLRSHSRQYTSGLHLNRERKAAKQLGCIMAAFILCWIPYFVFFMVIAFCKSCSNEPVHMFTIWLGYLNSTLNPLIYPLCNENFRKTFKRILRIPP
Histamine H1 receptor (Cavia porcellus), sequence (P31389 whole entry): as above

clearance [5] [mL/min/kg]	ED50 [6] [mg/kg]	Vd [9] [L/kg]	IC50 [10] [µM]	half-life [11] [h]	IC50 (Histamine H1 receptor)	SMILES	Activity (Cavia porcellus [1])	ED50 (Rattus norvegicus [2]) [mg/kg]	Activity [3] [%]	Activity [4] [%]	ED50 (Rattus norvegicus [7])	ED50 (Rattus norvegicus [8]) [mg/kg]	inhibition at 25 µM (CYP3A4) [%]	Activity (Cavia porcellus [12])	Activity (Cavia porcellus [13])
13.3	> 100	0.5	> 10	0.9	0.155 µM (antagonist)	CCOCCn1cc(C2CCN(CCOc3ccccc3C(=O)O)CC2)c2cc(OC)ccc21	–	–	–	–	0.08 mg/kg (antagonist)	0.035	–	–	–
5	> 100	0.5	6.5	2.9	–	O=C(O)c1ccccc1OCCN1CCC(c2cn(CCC3OCCO3)c3ccccc23)CC1	–	–	–	–	0.9 mg/kg (antagonist)	0.46	–	–	–
–	10	–	> 10	–	0.047 µM (antagonist)	CCCCn1cc(C2CCN(CCOc3ccccc3C(=O)O)CC2)c2ccc(F)cc21	–	–	–	–	0.14 mg/kg (antagonist)	0.07	–	–	–
1.67	40	0.3	> 10	3.4	0.14 µM (antagonist)	COCCn1cc(C2CCN(CCOc3ccccc3C(=O)O)CC2)c2ccc(F)cc21	–	0.16	–	–	0.13 mg/kg (antagonist)	0.29	15	inactive	–
10	8	0.7	10	1.1	–	CCOCCn1cc(C2CCN(CCOc3ccccc3C(=O)O)CC2)c2ccccc21	inactive	0.02	–	–	0.22 mg/kg (antagonist)	0.1	0	–	–
6.67	100	0.4	> 10	1.6	–	CCCCn1cc(C2CCN(CCOc3ccccc3C(=O)O)CC2)c2ccccc21	–	–	–	–	0.8 mg/kg (antagonist)	0.74	–	–	–

Second part, the compound before the results:

SMILES	clearance [5] [mL/min/kg]	ED50 [6] [mg/kg]	Vd [9] [L/kg]	IC50 [10] [µM]	half-life [11] [h]	IC50 (Histamine H1 receptor)	Activity (Cavia porcellus [1])	ED50 (Rattus norvegicus [2]) [mg/kg]	Activity [3] [%]	Activity [4] [%]	ED50 (Rattus norvegicus [7])	ED50 (Rattus norvegicus [8]) [mg/kg]	inhibition at 25 µM (CYP3A4) [%]	Activity (Cavia porcellus [12])	Activity (Cavia porcellus [13])
CCOC(=O)N1CCC(=C2c3ccc(Cl)cc3CCc3cccnc32)CC1 [LORATADINE]	–	–	–	–	–	–	inactive	0.75	–	–	–	–	–	–	–
CCOCCn1cc(C2CCN(Cc3ncccc3C(=O)O)CC2)c2ccccc21	–	–	–	–	–	–	–	–	11	4	–	–	–	–	–
COc1ccc(CN2CCC(c3cn(Cc4cccs4)c4cc(F)ccc34)CC2)cc1C(=O)O	5	29	1.1	> 10	3.8	–	–	–	–	–	0.66 mg/kg (antagonist)	0.2	–	–	–
CCOCCn1cc(C2CCN(Cc3ccc(C(=O)O)cc3)CC2)c2ccccc21	–	4.5	–	–	–	–	–	–	7	8	0.15 mg/kg (antagonist)	–	–	–	–
COCCn1cc(C2CCN(Cc3ccc(OC)c(C(=O)O)c3)CC2)c2ccccc21	3.33	9.5	0.6	> 10	3.9	–	–	0.03	–	–	0.14 mg/kg (antagonist)	0.05	-9	inactive	–
COc1ccc(CN2CCC(c3cn(Cc4cccs4)c4ccccc34)CC2)cc1C(=O)O	10	11.5	1.8	> 10	3.1	–	inactive	0.32	–	–	0.56 mg/kg (antagonist)	0.24	-5	–	–
O=C(O)c1ccccc1OCCN1CCC(c2cn(Cc3ccoc3)c3cc(F)ccc23)CC1	–	19	–	> 10	–	0.042 µM (antagonist)	–	–	–	–	0.17 mg/kg (antagonist)	0.12	–	–	–
O=C(O)COCCN1CCN(C(c2ccccc2)c2ccc(Cl)cc2)CC1 (centres undefined)	–	–	–	–	–	–	–	–	–	–	–	–	–	–	inactive
